Laboratory results published in ChEMBL document CHEMBL4257525, “Synthesis and biological evaluation of new 3-amino-2-azetidinone derivatives as anti-colorectal cancer agents” (Medchemcomm, 2018).

tested on: not listed separately; test: Inhibition of porcine brain tubulin polymerization measured for 15 mins by spectrophotometric method; parameters: species or system Sus scrofa; conditions: not given
Method in brief: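 Lyophilized purified tubulin resuspended at 2.5 mg mL-1 in assembly buffer (80 mM PIPES pH 6.9, 1 mM MgCl2, 2 mM EGTA, 10% glycerol), mixed with 1 mM GTP and varying compound concentrations; 0.2% v/v DMSO vehicle control. Assembly read at 340 nm, 37 °C. IC50 = concentration inhibiting polymerization by 50%, from four-parameter logistic fit.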

Row | IC50 [µM] | SMILES
1 | 5.05 | COc1ccc([C@H]2[C@H](NC(C)=O)C(=O)N2c2cc(OC)c(OC)c(OC)c2)cc1O (relative stereo)

tested on: SW48; test: Antiproliferative activity against human SW48 cells after 72 hrs by MTT assay; type: functional, cell-based; conditions: SW48, 72 h
Method in brief: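 SW48 colorectal adenocarcinoma cells grown in RPMI-1640 with 10% FBS, 2 mM L-glutamine and penicillin/streptomycin at 37 °C, 5% CO2. 8000 cells per well exposed to a range of compound concentrations (in DMSO) for 72 h. MTT then added for 2 h at 37 °C, formazan solubilized, absorbance read at 570 nm. Triplicates in three independent experiments. IC50 from a four-parameter logistic fit against 0.1% DMSO controls.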

Row | SMILES | IC50 [µM]
2 | COc1ccc([C@H]2[C@H](NC(=O)c3ccc(Cl)cc3)C(=O)N2c2cc(OC)c(OC)c(OC)c2)cc1O | 0.271
3 | COc1ccc(C(=O)N[C@@H]2C(=O)N(c3cc(OC)c(OC)c(OC)c3)[C@H]2c2ccc(OC)c(O)c2)cc1 (relative stereo) | 0.108
4 | COc1ccc([C@H]2[C@H](NC(=O)C3CCCCC3)C(=O)N2c2cc(OC)c(OC)c(OC)c2)cc1O (relative stereo) | 0.244
5 | COc1ccc([C@H]2[C@H](NC(=O)c3cc(OC)c(OC)c(OC)c3)C(=O)N2c2cc(OC)c(OC)c(OC)c2)cc1O (relative stereo) | 0.564
6 | COc1ccc([C@H]2[C@H](NC(=O)c3ccc4ccccc4c3)C(=O)N2c2cc(OC)c(OC)c(OC)c2)cc1O (relative stereo) | 0.22
7 | COc1ccc([C@H]2[C@H](NC(=O)c3ccc(F)cc3)C(=O)N2c2cc(OC)c(OC)c(OC)c2)cc1O (relative stereo) | 0.384

Molecules with a lower IC50, results first:

Row | IC50 [µM] | SMILES
8 | 0.0906 | COc1ccc([C@H]2[C@H](NC(=O)[C@H](C)N)C(=O)N2c2cc(OC)c(OC)c(OC)c2)cc1O (relative stereo)
9 | 0.0494 | COc1ccc([C@H]2[C@H](NC(=O)Cc3c[nH]c4ccccc34)C(=O)N2c2cc(OC)c(OC)c(OC)c2)cc1O (relative stereo)
10 | 0.0186 | COc1ccc([C@H]2[C@H](NC(=O)c3ccco3)C(=O)N2c2cc(OC)c(OC)c(OC)c2)cc1O (relative stereo)
11 | 0.014 | COc1ccc([C@H]2[C@H](NC(C)=O)C(=O)N2c2cc(OC)c(OC)c(OC)c2)cc1O (relative stereo)
